In ChEMBL document CHEMBL4184148 (Bioorg Med Chem Lett, 2017):

Tests used:
Aurora kinase C = biological target: T1, Aurora kinase C (Homo sapiens, UniProt Q9UQB9); experiment: Inhibition of recombinant full length GST-tagged human Aurora C expressed in baculovirus expression system by Z'LYTE assay
T1 sequence (Q9UQB9 whole entry): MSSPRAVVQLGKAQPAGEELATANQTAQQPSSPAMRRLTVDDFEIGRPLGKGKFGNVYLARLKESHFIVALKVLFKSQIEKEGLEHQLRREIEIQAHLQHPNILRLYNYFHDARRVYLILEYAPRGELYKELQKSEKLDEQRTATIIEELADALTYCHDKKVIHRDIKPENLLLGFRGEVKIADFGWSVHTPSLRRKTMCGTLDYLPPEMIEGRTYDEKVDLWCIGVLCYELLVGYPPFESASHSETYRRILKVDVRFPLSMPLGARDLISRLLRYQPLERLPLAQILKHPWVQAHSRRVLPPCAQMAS
Outline: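 Biochemical IC50 from a Z'LYTE kinase assay, with ATP at the Km for each kinase. Values are reported with standard error.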

[1] = test system: Tyrosine-protein kinase ABL1 (Homo sapiens), P00519 [F317L]; experiment: Binding affinity to human phosphorylated ABL1 F317L mutant (S229 to K512 residues) expressed in HEK293 cells at 1 uM by Kinomescan method relative to control; type: cell-based
[2] = biological target: Bone morphogenetic protein receptor type-1A (Homo sapiens) (UniProt P36894); experiment: Binding affinity to wild-type human partial length BMPR1A (Q214 to I532 residues) expressed in Escherichia coli BL21 at 1 uM by Kinomescan method relative to control
[3] = biological target: Serine/threonine-protein kinase BRSK1 (Homo sapiens) (UniProt Q8TDC3); experiment: Binding affinity to wild-type human partial length BRSK1 (M1 to E754 residues) expressed in Escherichia coli BL21 at 1 uM by Kinomescan method relative to control
[4] = biological target: Calcium/calmodulin-dependent protein kinase type 1 (Homo sapiens) (UniProt Q14012); experiment: Binding affinity to wild-type human full length CAMK1 (M1 to L370 residues) expressed in Escherichia coli BL21 at 1 uM by Kinomescan method relative to control
[5] = biological target: Cyclin-dependent kinase 3 (Homo sapiens) (UniProt Q00526); experiment: Binding affinity to wild-type human full length CDK3 (M1 to H305 residues) expressed in Escherichia coli BL21 at 1 uM by Kinomescan method relative to control
Outline: (§1)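 Run as one kinome-wide competition binding panel with each compound at a single fixed concentration. Results were plotted as a kinome-wide selectivity map.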

[6] = biological target: Dual specificity protein kinase CLK2 (Homo sapiens) (UniProt P49760); experiment: Binding affinity to wild-type human partial length CLK2 (D144 to R498 residues) expressed in Escherichia coli BL21 at 1 uM by Kinomescan method relative to control
[7] = biological target: Epidermal growth factor receptor (Homo sapiens) (UniProt P00533); experiment: Binding affinity to human partial length EGFR S752-I759del mutant expressed in Escherichia coli BL21 at 1 uM by Kinomescan method relative to control
[8] = biological target: Mitogen-activated protein kinase 15 (Homo sapiens) (UniProt Q8TD08); experiment: Binding affinity to wild-type human partial length ERK8 (M1 to P437 residues) expressed in Escherichia coli BL21 at 1 uM by Kinomescan method relative to control
[9] = test system: Receptor-type tyrosine-protein kinase FLT3 (Homo sapiens), P36888 [D835Y]; experiment: Binding affinity to human partial length FLT3 D835Y mutant (Q580 to Y969 residues) expressed in Escherichia coli BL21 at 1 uM by Kinomescan method relative to control
[10] = biological target: G protein-coupled receptor kinase 4 (Homo sapiens) (UniProt P32298); experiment: Binding affinity to wild-type human full length GRK4 (M1 to C578 residues) expressed in Escherichia coli BL21 at 1 uM by Kinomescan method relative to control; outline: as §1
[11] = biological target: Mitogen-activated protein kinase kinase kinase kinase 1 (Homo sapiens) (UniProt Q92918); experiment: Binding affinity to wild-type human full length HPK1 (M1 to R799 residues) expressed in Escherichia coli BL21 at 1 uM by Kinomescan method relative to control; outline: as §1
[12] = biological target: Serine/threonine-protein kinase ICK (Homo sapiens) (UniProt Q9UPZ9); experiment: Binding affinity to wild-type human partial length ICK (M1 to P314 residues) expressed in HEK293 cells at 1 uM by Kinomescan method relative to control; type: cell-based
[13] = biological target: Tyrosine-protein kinase JAK1 (Homo sapiens) (UniProt P23458); experiment: Binding affinity to wild-type human partial length JAK1 JH1 catalytic domain (V856 to K1154 residues) expressed in Escherichia coli BL21 at 1 uM by Kinomescan method relative to control
[14] = biological target: Mitogen-activated protein kinase kinase kinase 11 (Homo sapiens) (UniProt Q16584); experiment: Binding affinity to wild-type human partial length MLK3 (I77 to W399 residues) expressed in Escherichia coli BL21 at 1 uM by Kinomescan method relative to control
[15] = biological target: Serine/threonine-protein kinase MRCK alpha (Homo sapiens) (UniProt Q5VT25); experiment: Binding affinity to wild-type human partial length MRCKA (L57 to V418 residues) expressed in Escherichia coli BL21 at 1 uM by Kinomescan method relative to control
[16] = biological target: Phosphatidylinositol 4-phosphate 3-kinase C2 domain-containing subunit beta (Homo sapiens) (UniProt O00750); experiment: Binding affinity to wild-type human partial length PIK3C2B (M1 to L1634 residues) expressed in HEK293 cells at 1 uM by Kinomescan method relative to control; type: cell-based
[17] = biological target: Membrane-associated tyrosine- and threonine-specific cdc2-inhibitory kinase (Homo sapiens) (UniProt Q99640); experiment: Binding affinity to wild-type human partial length PKMYT1 (A88 to G366 residues) expressed in Escherichia coli BL21 at 1 uM by Kinomescan method relative to control
[18] = biological target: Protein kinase C theta type (Homo sapiens) (UniProt Q04759); experiment: Binding affinity to wild-type human partial length PRKCQ (L350 to S706 residues) expressed in Escherichia coli BL21 at 1 uM by Kinomescan method relative to control
[19] = biological target: Serine/threonine-protein kinase D1 (Homo sapiens) (UniProt Q15139); experiment: Binding affinity to wild-type human partial length PRKD1 (G551 to E870 residues) expressed in Escherichia coli BL21 at 1 uM by Kinomescan method relative to control
[20] = biological target: Protein-tyrosine kinase 2-beta (Homo sapiens) (UniProt Q14289); experiment: Binding affinity to wild-type human full length PYK2 (M1 to E967 residues) expressed in Escherichia coli BL21 at 1 uM by Kinomescan method relative to control
Outline: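 Kinome-wide competition binding panel run by an outside provider, with each compound tested at a single concentration. Activity is read against the kinase panel.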

[21] = biological target: Serine/threonine-protein kinase TAO1 (Homo sapiens) (UniProt Q7L7X3); experiment: Binding affinity to wild-type human partial length TAOK1 (M1 to A320 residues) expressed in HEK293 cells at 1 uM by Kinomescan method relative to control; type: cell-based
[22] = biological target: Tyrosine-protein kinase ZAP-70 (Homo sapiens) (UniProt P43403); experiment: Binding affinity to wild-type human partial length ZAP70 (D20 to G299 residues) expressed in HEK293 cells at 1 uM by Kinomescan method relative to control; type: cell-based
Sequence of Tyrosine-protein kinase ZAP-70 (Homo sapiens) (P43403 whole entry, the tested form may be a part): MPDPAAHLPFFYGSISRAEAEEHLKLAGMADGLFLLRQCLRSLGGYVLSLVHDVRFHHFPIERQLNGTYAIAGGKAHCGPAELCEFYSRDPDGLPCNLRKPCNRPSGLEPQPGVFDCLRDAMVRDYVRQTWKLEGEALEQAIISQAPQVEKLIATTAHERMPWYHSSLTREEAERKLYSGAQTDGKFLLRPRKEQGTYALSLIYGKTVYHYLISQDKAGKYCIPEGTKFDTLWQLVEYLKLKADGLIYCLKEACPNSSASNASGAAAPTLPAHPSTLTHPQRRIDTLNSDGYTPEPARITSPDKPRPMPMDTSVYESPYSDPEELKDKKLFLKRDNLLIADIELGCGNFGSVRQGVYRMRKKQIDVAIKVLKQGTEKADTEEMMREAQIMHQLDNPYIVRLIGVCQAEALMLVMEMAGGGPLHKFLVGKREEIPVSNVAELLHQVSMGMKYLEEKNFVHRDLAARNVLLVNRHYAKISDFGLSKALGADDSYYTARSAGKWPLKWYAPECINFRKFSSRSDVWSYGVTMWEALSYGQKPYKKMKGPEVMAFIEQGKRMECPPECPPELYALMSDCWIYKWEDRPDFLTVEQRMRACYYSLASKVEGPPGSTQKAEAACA

Sequence of Tyrosine-protein kinase JAK1 (Homo sapiens) (P23458 whole entry, the tested form may be a part): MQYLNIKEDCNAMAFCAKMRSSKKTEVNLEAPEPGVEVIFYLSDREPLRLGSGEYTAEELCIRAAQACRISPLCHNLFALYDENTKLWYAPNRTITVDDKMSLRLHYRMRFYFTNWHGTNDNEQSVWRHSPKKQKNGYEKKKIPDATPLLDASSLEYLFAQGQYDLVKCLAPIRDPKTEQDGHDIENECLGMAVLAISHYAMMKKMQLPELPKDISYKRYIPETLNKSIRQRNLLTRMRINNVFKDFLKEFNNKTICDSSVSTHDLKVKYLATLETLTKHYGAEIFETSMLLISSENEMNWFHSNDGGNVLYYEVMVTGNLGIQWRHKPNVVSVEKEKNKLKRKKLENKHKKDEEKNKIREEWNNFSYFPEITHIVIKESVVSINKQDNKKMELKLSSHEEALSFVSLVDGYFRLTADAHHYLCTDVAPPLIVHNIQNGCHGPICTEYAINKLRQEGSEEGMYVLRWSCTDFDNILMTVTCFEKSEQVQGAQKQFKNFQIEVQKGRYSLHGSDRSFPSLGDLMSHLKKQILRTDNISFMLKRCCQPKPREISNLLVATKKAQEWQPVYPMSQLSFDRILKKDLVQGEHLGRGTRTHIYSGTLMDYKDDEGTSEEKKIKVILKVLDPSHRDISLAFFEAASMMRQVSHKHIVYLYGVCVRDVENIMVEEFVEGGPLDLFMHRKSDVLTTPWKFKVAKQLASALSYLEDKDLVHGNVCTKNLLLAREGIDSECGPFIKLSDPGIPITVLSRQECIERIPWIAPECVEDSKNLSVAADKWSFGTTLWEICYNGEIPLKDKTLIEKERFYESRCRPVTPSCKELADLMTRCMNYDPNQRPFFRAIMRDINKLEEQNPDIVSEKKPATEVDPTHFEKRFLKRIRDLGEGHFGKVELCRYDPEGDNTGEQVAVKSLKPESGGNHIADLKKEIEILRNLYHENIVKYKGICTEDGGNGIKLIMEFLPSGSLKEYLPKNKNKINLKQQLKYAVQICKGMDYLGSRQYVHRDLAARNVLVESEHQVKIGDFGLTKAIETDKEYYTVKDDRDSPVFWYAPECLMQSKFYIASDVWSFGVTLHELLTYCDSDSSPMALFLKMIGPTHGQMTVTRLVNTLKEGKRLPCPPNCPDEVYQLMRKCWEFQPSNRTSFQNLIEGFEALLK
Sequence of Serine/threonine-protein kinase ICK (Homo sapiens) (Q9UPZ9 whole entry, the tested form may be a part): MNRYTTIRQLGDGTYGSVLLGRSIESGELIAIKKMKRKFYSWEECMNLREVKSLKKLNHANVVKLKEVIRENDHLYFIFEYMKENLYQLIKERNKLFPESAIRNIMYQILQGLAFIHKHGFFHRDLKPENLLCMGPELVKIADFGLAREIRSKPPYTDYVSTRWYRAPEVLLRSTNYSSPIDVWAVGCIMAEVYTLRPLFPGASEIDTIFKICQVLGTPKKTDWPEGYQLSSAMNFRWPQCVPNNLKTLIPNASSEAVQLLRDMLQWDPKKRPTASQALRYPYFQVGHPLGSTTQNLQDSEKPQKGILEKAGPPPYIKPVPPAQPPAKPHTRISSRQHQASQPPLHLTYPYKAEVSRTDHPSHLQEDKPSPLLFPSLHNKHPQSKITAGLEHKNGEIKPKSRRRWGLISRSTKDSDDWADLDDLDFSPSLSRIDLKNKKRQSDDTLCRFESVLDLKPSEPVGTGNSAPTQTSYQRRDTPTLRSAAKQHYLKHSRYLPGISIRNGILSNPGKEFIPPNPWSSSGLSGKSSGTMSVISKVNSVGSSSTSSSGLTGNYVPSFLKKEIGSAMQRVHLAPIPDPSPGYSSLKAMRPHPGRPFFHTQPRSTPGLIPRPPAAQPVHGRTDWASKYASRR
Sequence of Bone morphogenetic protein receptor type-1A (Homo sapiens) (P36894 whole entry, the tested form may be a part): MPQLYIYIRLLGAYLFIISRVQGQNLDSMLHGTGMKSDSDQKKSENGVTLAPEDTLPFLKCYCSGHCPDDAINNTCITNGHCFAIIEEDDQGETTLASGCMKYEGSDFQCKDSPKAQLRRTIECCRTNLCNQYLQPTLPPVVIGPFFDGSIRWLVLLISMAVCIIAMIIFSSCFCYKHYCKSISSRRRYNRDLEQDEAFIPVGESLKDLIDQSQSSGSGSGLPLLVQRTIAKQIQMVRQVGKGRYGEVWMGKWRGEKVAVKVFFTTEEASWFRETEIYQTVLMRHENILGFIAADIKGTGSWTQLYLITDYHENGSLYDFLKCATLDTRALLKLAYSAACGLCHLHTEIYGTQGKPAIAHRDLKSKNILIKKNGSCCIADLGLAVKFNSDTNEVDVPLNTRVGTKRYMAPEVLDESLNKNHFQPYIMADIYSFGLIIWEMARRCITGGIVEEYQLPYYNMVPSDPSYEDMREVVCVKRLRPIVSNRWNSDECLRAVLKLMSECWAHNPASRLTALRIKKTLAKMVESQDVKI
Sequence of Epidermal growth factor receptor (Homo sapiens) (P00533 whole entry, the tested form may be a part): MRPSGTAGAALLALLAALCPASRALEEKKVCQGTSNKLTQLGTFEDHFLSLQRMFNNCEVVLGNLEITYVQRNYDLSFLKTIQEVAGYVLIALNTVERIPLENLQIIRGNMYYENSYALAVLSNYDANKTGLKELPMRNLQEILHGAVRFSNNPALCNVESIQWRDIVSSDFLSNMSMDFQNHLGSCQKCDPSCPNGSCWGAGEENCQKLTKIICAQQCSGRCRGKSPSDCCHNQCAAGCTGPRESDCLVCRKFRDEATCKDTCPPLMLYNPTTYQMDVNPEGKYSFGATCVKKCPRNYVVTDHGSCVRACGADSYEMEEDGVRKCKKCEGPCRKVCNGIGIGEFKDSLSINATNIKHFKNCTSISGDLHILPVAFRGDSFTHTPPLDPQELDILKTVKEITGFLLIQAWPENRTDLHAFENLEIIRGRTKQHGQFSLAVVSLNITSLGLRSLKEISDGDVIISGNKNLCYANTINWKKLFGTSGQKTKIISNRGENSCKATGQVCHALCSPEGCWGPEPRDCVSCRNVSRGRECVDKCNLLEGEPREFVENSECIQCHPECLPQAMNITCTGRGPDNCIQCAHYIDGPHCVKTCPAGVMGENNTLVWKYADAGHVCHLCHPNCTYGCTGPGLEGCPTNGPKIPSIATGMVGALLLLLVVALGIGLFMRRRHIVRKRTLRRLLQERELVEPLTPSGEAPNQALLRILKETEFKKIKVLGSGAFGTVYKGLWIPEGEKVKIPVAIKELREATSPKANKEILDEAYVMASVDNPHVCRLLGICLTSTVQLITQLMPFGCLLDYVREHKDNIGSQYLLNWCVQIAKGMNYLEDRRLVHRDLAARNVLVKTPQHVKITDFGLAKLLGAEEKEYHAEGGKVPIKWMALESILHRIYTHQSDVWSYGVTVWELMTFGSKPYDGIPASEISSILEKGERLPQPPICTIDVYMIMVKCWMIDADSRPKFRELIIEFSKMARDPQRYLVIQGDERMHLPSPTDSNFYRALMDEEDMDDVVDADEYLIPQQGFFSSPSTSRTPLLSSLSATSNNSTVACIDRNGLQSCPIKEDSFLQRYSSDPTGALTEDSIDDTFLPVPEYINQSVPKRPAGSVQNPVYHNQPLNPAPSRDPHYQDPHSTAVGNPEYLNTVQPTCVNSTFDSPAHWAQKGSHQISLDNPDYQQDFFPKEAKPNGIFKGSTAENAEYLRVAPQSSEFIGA
Sequence of Serine/threonine-protein kinase D1 (Homo sapiens) (Q15139 whole entry, the tested form may be a part): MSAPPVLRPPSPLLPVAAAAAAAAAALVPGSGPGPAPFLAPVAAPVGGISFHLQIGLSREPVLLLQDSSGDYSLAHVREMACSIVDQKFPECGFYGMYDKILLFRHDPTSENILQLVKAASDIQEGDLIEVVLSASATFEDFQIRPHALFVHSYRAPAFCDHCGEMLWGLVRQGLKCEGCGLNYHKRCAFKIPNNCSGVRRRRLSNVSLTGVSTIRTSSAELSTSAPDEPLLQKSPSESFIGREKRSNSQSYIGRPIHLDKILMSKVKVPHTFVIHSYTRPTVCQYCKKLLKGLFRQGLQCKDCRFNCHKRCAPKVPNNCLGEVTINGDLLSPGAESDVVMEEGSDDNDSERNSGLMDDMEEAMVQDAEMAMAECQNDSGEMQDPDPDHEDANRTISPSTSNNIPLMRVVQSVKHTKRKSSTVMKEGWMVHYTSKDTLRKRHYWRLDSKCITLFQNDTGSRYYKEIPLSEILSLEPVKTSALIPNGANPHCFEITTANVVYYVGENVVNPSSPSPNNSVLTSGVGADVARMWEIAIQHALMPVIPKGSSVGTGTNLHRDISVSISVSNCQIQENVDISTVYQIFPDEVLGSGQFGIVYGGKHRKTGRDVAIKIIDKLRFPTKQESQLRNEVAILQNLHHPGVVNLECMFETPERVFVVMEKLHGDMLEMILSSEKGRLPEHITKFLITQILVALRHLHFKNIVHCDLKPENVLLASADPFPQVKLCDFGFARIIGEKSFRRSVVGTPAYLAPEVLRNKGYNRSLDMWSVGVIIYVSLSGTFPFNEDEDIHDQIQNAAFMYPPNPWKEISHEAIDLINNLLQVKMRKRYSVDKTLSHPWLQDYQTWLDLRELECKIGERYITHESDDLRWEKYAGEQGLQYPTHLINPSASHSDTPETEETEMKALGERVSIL

Compound | IC50 (Aurora kinase C) [nM] | Activity [1] [%] | Activity [2] [%] | Activity [3] [%] | Activity [4] [%] | Activity [5] [%] | Activity [6] [%] | Activity [7] [%] | Activity [8] [%] | Activity [9] [%] | Activity [10] [%] | Activity [11] [%] | Activity [12] [%] | Activity [13] [%] | Activity [14] [%] | Activity [15] [%] | Activity [16] [%] | Activity [17] [%] | Activity [18] [%] | Activity [19] [%] | other results
CCC(=O)Nc1ccc(C(=O)Nc2ccc(Nc3ncc4c(n3)N(C)c3ccc(C)cc3C(=O)N4C)cc2)cc1 | 53 | 100 | 100 | 90 | 90 | 95 | 88 | 90 | 94 | 77 | 100 | 86 | 97 | 86 | 95 | 100 | 79 | 86 | 99 | 97 | Activity [20]: 95%; Activity [21]: 89%; Activity [22]: 95%
C=CC(=O)Nc1ccc(C(=O)Nc2ccc(Nc3ncc4c(n3)N(C)c3ccc(C)cc3C(=O)N4C)cc2)cc1 | 63 | 92 | 82 | 100 | 88 | 100 | 99 | 96 | 96 | 83 | 97 | 100 | 86 | 96 | 83 | 94 | 98 | 96 | 96 | 93 | Activity [20]: 97%; Activity [21]: 92%; Activity [22]: 97%
